{"source": "PubChem BioAssay AID623962", "about": "(The Scripps Research Institute Molecular Screening Center, 2012)", "test_system": "Huh-7.5 HCV Rluc replicon, luciferase luminescence, 72 h", "assay": "HCV RNA replication inhibitors in Huh-7.5 cells – cell-based, luminescence, Renilla luciferase replicon, orthogonal assay for HCV NS3 helicase inhibitor project, late-stage follow-up (AID 623962)", "details": "at 10 µM; stronger effect = higher value", "method_in_brief": "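Assay system: Huh-7.5 HCV Renilla luciferase replicon cells | Compound: One concentration, 10 µM in 0.5% DMSO | Times: 4-5 h attachment, 72 h compound exposure at 37 °C | Detection: Renilla luciferase luminescence from cell lysate after freeze/thaw lysis | Evaluation: % replication inhibition versus DMSO-treated cells | Controls: DMSO-only wells as reference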", "note": "Where “and” joins values, the source holds several entries; their conditions need not be identical. Equal values may be shown once. Calls of active or inactive are those of the source.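 How the source made its calls: active means mean inhibition at 10 µM of 50% or more; inactive means mean inhibition at 10 µM below 50%.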"}
{"smiles": "CCN(CC)c1ccc(-c2nc3ccc(-c4nc5ccc(C)c(S(=O)(=O)O)c5s4)cc3s2)cc1", "values": [{"measurement": "inhibition", "result": "0% (inactive)"}]}
{"smiles": "COc1ccc(S(=O)(=O)Nc2ccc(-c3nc4ccc(-c5nc6ccc(C)c(S(=O)(=O)O)c6s5)cc4s3)cc2)cc1", "values": [{"measurement": "inhibition", "result": "44% (inactive)"}]}
{"smiles": "Cc1ccc2nc(-c3ccc4nc(-c5ccc(NS(=O)(=O)c6ccc(C(F)(F)F)cc6)cc5)sc4c3)sc2c1S(=O)(=O)O", "values": [{"measurement": "inhibition", "result": "-7% (inactive)"}]}
{"smiles": "O=C(Nc1ccc(-c2nc3ccccc3[nH]2)cc1)c1ccc2ncsc2c1", "values": [{"measurement": "inhibition", "result": "-7% (inactive)"}]}
{"smiles": "Cc1ccc2nc(-c3ccc(N)cc3)sc2c1S(=O)(=O)O", "values": [{"measurement": "inhibition", "result": "0% (inactive)"}]}
{"smiles": "Cc1ccc(NC(=O)Nc2ccc(-c3nc4ccc(-c5nc6ccc(C)c(S(=O)(=O)O)c6s5)cc4s3)cc2)cc1", "values": [{"measurement": "inhibition", "result": "43% (inactive)"}]}
{"smiles": "CC(=O)Nc1ccc(-c2nc3ccc(-c4nc5ccc(C)c(S(=O)(=O)O)c5s4)cc3s2)cc1", "values": [{"measurement": "inhibition", "result": "26% (inactive)"}]}
{"smiles": "Cc1ccc2nc(-c3ccc4nc(-c5ccc(NC(=O)c6ccc(NC(=O)OCC7c8ccccc8-c8ccccc87)cc6)cc5)sc4c3)sc2c1S(=O)(=O)O", "values": [{"measurement": "inhibition", "result": 57, "unit": "%"}]}
{"smiles": "Cc1ccc2nc(-c3ccc4nc(-c5ccc6nc(-c7ccc(N)cc7)sc6c5)sc4c3)sc2c1S(=O)(=O)O", "values": [{"measurement": "inhibition", "result": 59, "unit": "%"}]}
{"smiles": "Cc1ccc2nc(-c3ccc4nc(-c5ccc(NC(=O)c6ccc7ncoc7c6)cc5)sc4c3)sc2c1S(=O)(=O)O", "values": [{"measurement": "inhibition", "result": "15% (inactive)"}]}
{"smiles": "Cc1ccc2nc(-c3ccc4nc(-c5ccc6nc(-c7ccc(N)cc7)sc6c5)sc4c3)sc2c1S(=O)(=O)O", "note": "(tested in a mixture with another compound)", "values": [{"measurement": "inhibition", "result": "0% (inactive)"}]}
{"smiles": "Cc1ccc2nc(-c3ccc4nc(-c5ccc(NC(=O)c6ccc(F)cc6)cc5)sc4c3)sc2c1S(=O)(=O)O", "values": [{"measurement": "inhibition", "result": 50, "unit": "%"}]}
{"smiles": "Cc1ccc2nc(-c3ccc4nc(-c5ccc6nc(-c7ccc8nc(-c9ccc(N)cc9)sc8c7)sc6c5)sc4c3)sc2c1S(=O)(=O)O", "values": [{"measurement": "inhibition", "result": "0% (inactive) and 45% (inactive)"}]}
{"smiles": "Cc1ccc2nc(-c3ccc(NC(=O)c4ccc(NC(=S)Nc5ccccc5)cc4)cc3)sc2c1S(=O)(=O)O", "values": [{"measurement": "inhibition", "result": "-13% (inactive)"}]}
{"smiles": "Cc1ccc2nc(-c3ccc(NC(=O)c4ccc(NC(=O)OCC5c6ccccc6-c6ccccc65)cc4)cc3)sc2c1S(=O)(=O)O", "values": [{"measurement": "inhibition", "result": "31% (inactive)"}]}
{"smiles": "Cc1ccc2nc(-c3ccc(NC(=O)c4ccc(C(F)(F)F)cc4)cc3)sc2c1S(=O)(=O)O", "values": [{"measurement": "inhibition", "result": "11% (inactive)"}]}
{"smiles": "Cc1ccc2nc(-c3ccc(NC(=O)c4ccc(NC(=O)c5ccc(C(F)(F)F)cc5)cc4)cc3)sc2c1S(=O)(=O)O", "values": [{"measurement": "inhibition", "result": "4% (inactive)"}]}
{"smiles": "Cc1ccc2nc(-c3ccc4nc(-c5ccc(NC(=O)c6ccc(Br)cc6)cc5)sc4c3)sc2c1S(=O)(=O)O", "values": [{"measurement": "inhibition", "result": "7% (inactive)"}]}
{"smiles": "Cc1ccc2nc(-c3ccc4nc(-c5ccc(NC(=O)c6ccncc6)cc5)sc4c3)sc2c1S(=O)(=O)O", "values": [{"measurement": "inhibition", "result": 59, "unit": "%"}]}
{"smiles": "O=C(Nc1nc2ccc(Br)cc2s1)c1ccc2ncsc2c1", "values": [{"measurement": "inhibition", "result": "25% (inactive)"}]}
{"smiles": "COC(=O)c1ccc(C(=O)Nc2ccc(-c3nc4ccc(-c5nc6ccc(C)c(S(=O)(=O)O)c6s5)cc4s3)cc2)cc1", "values": [{"measurement": "inhibition", "result": "40% (inactive)"}]}
{"smiles": "Cc1ccc2nc(-c3ccc4nc(-c5ccc(NCc6ccccc6)cc5)sc4c3)sc2c1S(=O)(=O)O", "values": [{"measurement": "inhibition", "result": "-64% (inactive)"}]}
{"smiles": "Cc1ccc(C(=O)Nc2ccc(-c3nc4ccc(-c5nc6ccc(C)c(S(=O)(=O)O)c6s5)cc4s3)cc2)cc1", "values": [{"measurement": "inhibition", "result": 52, "unit": "%"}]}
{"smiles": "Cc1ccc2nc(-c3ccc4nc(-c5ccc(NC(=O)c6cccc(C(F)(F)F)c6)cc5)sc4c3)sc2c1S(=O)(=O)O", "values": [{"measurement": "inhibition", "result": "41% (inactive)"}]}
{"smiles": "Cc1ccc2nc(-c3ccc4nc(-c5ccc(NC(=O)c6ccc(C(F)(F)F)c(F)c6)cc5)sc4c3)sc2c1S(=O)(=O)O", "values": [{"measurement": "inhibition", "result": "48% (inactive)"}]}
{"smiles": "COc1cccc2c(=O)c3cc(Cl)cc(C(=O)Nc4cc(Cl)ccn4)c3[nH]c12", "values": [{"measurement": "inhibition", "result": 73, "unit": "%"}]}
{"smiles": "CS(=O)(=O)c1ccc2nc(NC(=O)c3ccc4ncsc4c3)sc2c1", "values": [{"measurement": "inhibition", "result": 55, "unit": "%"}]}
{"smiles": "Cc1ccc2nc(-c3ccc(NC(=O)c4ccc(NC(=O)c5ccccc5)cc4)cc3)sc2c1S(=O)(=O)O", "values": [{"measurement": "inhibition", "result": "19% (inactive)"}]}
{"smiles": "Cc1ccc2nc(-c3ccc4nc(-c5ccc(NC(=O)Nc6ccc(F)cc6)cc5)sc4c3)sc2c1S(=O)(=O)O", "values": [{"measurement": "inhibition", "result": "17% (inactive)"}]}
{"smiles": "Cc1ccc2nc(-c3ccc4nc(-c5ccc(NC(=O)c6ccc(C(F)(F)F)cc6)cc5)sc4c3)sc2c1S(=O)(=O)O", "values": [{"measurement": "inhibition", "result": "44% (inactive)"}]}
{"smiles": "Cc1ccc2nc(-c3ccc4nc(-c5ccc(NC(=O)Nc6ccc(C(F)(F)F)cc6)cc5)sc4c3)sc2c1S(=O)(=O)O", "values": [{"measurement": "inhibition", "result": "7% (inactive)"}]}
{"smiles": "Cc1ccc2nc(-c3ccc4nc(-c5ccc(NC(=O)c6ccc(N)cc6)cc5)sc4c3)sc2c1S(=O)(=O)O", "values": [{"measurement": "inhibition", "result": "33% (inactive)"}]}
{"smiles": "Cc1ccc2nc(-c3ccc4nc(-c5ccc(NC(=O)c6ccccc6C(F)(F)F)cc5)sc4c3)sc2c1S(=O)(=O)O", "values": [{"measurement": "inhibition", "result": "0% (inactive)"}]}
{"smiles": "Cc1ccc2nc(-c3ccc4nc(-c5ccc(NC(=O)c6cc(F)cc(C(F)(F)F)c6)cc5)sc4c3)sc2c1S(=O)(=O)O", "values": [{"measurement": "inhibition", "result": 51, "unit": "%"}]}
{"smiles": "CCN(CC)c1ccc(-c2nc3ccc(C)c(S(=O)(=O)O)c3s2)cc1", "values": [{"measurement": "inhibition", "result": "0% (inactive)"}]}
{"smiles": "Cc1ccc2c(sc(-c3ccc4c(c3)sc(-c3ccc5c(c3)sc(-c3ccc(N(C)C)cc3)[n+]5C)[n+]4C)[n+]2C)c1S(=O)(=O)O", "note": "(tested in a mixture with another compound)", "values": [{"measurement": "inhibition", "result": "-16% (inactive)"}]}
{"smiles": "CCOc1ccc2c(NNC(=O)c3cnccn3)c3c(nc2c1)CCCC3", "values": [{"measurement": "inhibition", "result": 81, "unit": "%"}]}
{"smiles": "CN1CCN(Cc2cc(CN3CCN(C)CC3)c(O)c(=O)c(CN3CCN(C)CC3)c2)CC1", "values": [{"measurement": "inhibition", "result": "46% (inactive)"}]}
{"smiles": "COc1ccc(NC(=O)Nc2ccc(-c3nc4ccc(-c5nc6ccc(C)c(S(=O)(=O)O)c6s5)cc4s3)cc2)cc1", "values": [{"measurement": "inhibition", "result": "21% (inactive)"}]}
{"smiles": "Cc1ccc2nc(-c3ccc4nc(-c5ccc(NC(=O)c6ccc(C(C)(C)C)cc6)cc5)sc4c3)sc2c1S(=O)(=O)O", "values": [{"measurement": "inhibition", "result": 51, "unit": "%"}]}
{"smiles": "Cc1ccc2nc(-c3ccc4nc(-c5ccc(NC(=O)c6cc(C(F)(F)F)cc(C(F)(F)F)c6)cc5)sc4c3)sc2c1S(=O)(=O)O", "values": [{"measurement": "inhibition", "result": 60, "unit": "%"}]}
{"smiles": "Cc1ccc2nc(-c3ccc4nc(NC(=O)c5ccc6ncoc6c5)sc4c3)sc2c1", "values": [{"measurement": "inhibition", "result": 90, "unit": "%"}]}
{"smiles": "Cc1ccc2nc(-c3ccc4nc(-c5ccc(NC(=O)c6ccc7nc(-c8ccc(NC(=O)OCC9c%10ccccc%10-c%10ccccc%109)cc8)sc7c6)cc5)sc4c3)sc2c1S(=O)(=O)O", "values": [{"measurement": "inhibition", "result": "42% (inactive) and 44% (inactive)"}]}
{"smiles": "Cc1ccc2nc(-c3ccc4nc(-c5ccc(NC(=O)c6cccc(C(F)(F)F)c6F)cc5)sc4c3)sc2c1S(=O)(=O)O", "values": [{"measurement": "inhibition", "result": "48% (inactive)"}]}
{"smiles": "Cc1ccc2nc(-c3ccc4nc(-c5ccc(NC(=O)c6ccc(N(C)C)cc6)cc5)sc4c3)sc2c1S(=O)(=O)O", "values": [{"measurement": "inhibition", "result": "22% (inactive)"}]}
{"smiles": "COc1ccc(C(=O)Nc2ccc(-c3nc4ccc(-c5nc6ccc(C)c(S(=O)(=O)O)c6s5)cc4s3)cc2)cc1", "values": [{"measurement": "inhibition", "result": 64, "unit": "%"}]}
{"smiles": "Cc1ccc2nc(-c3ccc(NC(=O)c4ccc(N)cc4)cc3)sc2c1S(=O)(=O)O", "values": [{"measurement": "inhibition", "result": "21% (inactive)"}]}
{"smiles": "Cc1ccc2nc(-c3ccc(NC(=O)c4ccc(NS(=O)(=O)c5ccccc5)cc4)cc3)sc2c1S(=O)(=O)O", "values": [{"measurement": "inhibition", "result": "-73% (inactive)"}]}
{"smiles": "Cc1ccc2nc(-c3ccc(NC(=O)c4ccc(NC(=O)c5ccc(N)cc5)cc4)cc3)sc2c1S(=O)(=O)O", "values": [{"measurement": "inhibition", "result": "-42% (inactive)"}]}
{"smiles": "Cc1ccc2nc(-c3ccc4nc(-c5ccc(NC(=O)Nc6ccc(Cl)cc6)cc5)sc4c3)sc2c1S(=O)(=O)O", "values": [{"measurement": "inhibition", "result": "35% (inactive)"}]}
{"smiles": "Cc1ccc2nc(-c3ccc(NC(=O)c4ccc(NC(=O)Nc5ccccc5)cc4)cc3)sc2c1S(=O)(=O)O", "values": [{"measurement": "inhibition", "result": "-64% (inactive)"}]}
